Measured values as given in ChEMBL document CHEMBL1153955, “Indolylarylsulfones bearing natural and unnatural amino acids. Discovery of potent inhibitors of HIV-1 non-nucleoside wild type and resistant mutant strains reverse transcriptase and coxsackie B4 virus” (J Med Chem, 2009).

Tests used:
[1] = Cytotoxicity against human HEL cells assessed as drug level causing microscopically detectable alteration of normal cell morphology after 3 days; type: cell-based
[2] = target: Human immunodeficiency virus type 1 reverse transcriptase (Human immunodeficiency virus 1, UniProt Q72547, Y181I); assay: Inhibition of HIV1 reverse transcriptase p66/p51 Y181I mutant; settings: read-out: IC50
Summary of the method: (§1)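 Substrate was 0.5 µg poly(rA)/oligo(dT) 10:1 (0.3 µM 3′-OH ends) with 10 µM [³H]dTTP, at 37 °C. Acid-precipitable radioactivity was counted on GF/C filters after TCA washes.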

[3] = target: Human immunodeficiency virus type 1 reverse transcriptase (Human immunodeficiency virus 1, UniProt Q72547, L100I); assay: Inhibition of HIV1 reverse transcriptase p66/p51 L100I mutant; settings: read-out: IC50; summary of the method: as §1
Human alphaherpesvirus 1 [4] = assay: Antiviral activity against thymidine kinase deficient and acyclovir resistant HSV1 KOS in human HEL cells assessed as protection against virus-induced cytopathicity; type: functional, organism-based; settings: Human alphaherpesvirus 1, KOS
Punta Toro virus = assay: Antiviral activity against Punta Toro virus in african green monkey Vero cells assessed as protection against virus-induced cytopathicity; type: functional, organism-based
Summary of the method: (§2)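 Confluent cell monolayers inoculated with 100 CCID₅₀ virus. After 1-2 h adsorption, residual virus removed and cultures incubated with varying compound concentrations. Cytopathicity scored once it reached completion in untreated infected controls. EC₅₀ = dose reducing virus-induced cytopathogenicity by 50%.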

Vaccinia virus = assay: Antiviral activity against Vaccinia virus Lederle in human HEL cells assessed as protection against virus-induced cytopathicity; type: functional, organism-based; settings: Orthopoxvirus vaccinia
Influenza A virus [5] = assay: Antiviral activity against influenza H1N1 virus in MDCK cells assessed as reduction of virus-induced cytopathicity by visual cytopathic effect scoring method; type: functional, organism-based
[6] = test system: Mammalian orthoreovirus 1; assay: Antiviral activity against Reovirus 1 in african green monkey Vero cells assessed as protection against virus-induced cytopathicity; type: functional, organism-based; settings: Mammalian orthoreovirus 1, Vero; summary of the method: as §2
Human alphaherpesvirus 2 = assay: Antiviral activity against HSV2 G in human HEL cells assessed as protection against virus-induced cytopathicity; type: functional, organism-based; settings: Human alphaherpesvirus 2, strain G; summary of the method: as §2
Influenza B virus [7] = assay: Antiviral activity against influenza B virus in MDCK cells assessed as reduction of virus-induced cytopathicity by MTS method; type: functional, organism-based
Influenza A virus H3N2 [8] = assay: Antiviral activity against influenza H3N2 virus in MDCK cells assessed as reduction of virus-induced cytopathicity by visual cytopathic effect scoring method; type: functional, organism-based
Coxsackievirus B4 [9] = assay: Antiviral activity against Coxsackievirus B4 in human HeLa cells assessed as protection against virus-induced cytopathicity; type: functional, organism-based; settings: Enterovirus B; summary of the method: as §2
[10] = Antiproliferative activity against human Molt4/C8 cells after 3 days; type: cell-based; settings: MOLT-4, 72 h
Summary of the method: (§3)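 Cells seeded at 5 × 10⁴ to 7.5 × 10⁴ cells/200 µL with or without serial compound dilutions; incubated at 37 °C for 2 days (L1210) or 3 days (Molt4/C8, CEM). Cell numbers counted with a Coulter counter. CC₅₀ = concentration reducing proliferation by 50% versus untreated controls, read from plots of cell number (% of control) against concentration. Means of at least two independent experiments.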

[11] = test system: Respiratory syncytial virus; assay: Antiviral activity against RSV Long in human HeLa cells assessed as protection against virus-induced cytopathicity; type: functional, organism-based; summary of the method: as §2
Influenza A virus [12] = assay: Antiviral activity against influenza H1N1 virus in MDCK cells assessed as reduction of virus-induced cytopathicity by MTS method; type: functional, organism-based; settings: Influenza A virus, H1N1, MDCK
CCRF-CEM = assay: Antiproliferative activity against human CEM cells after 3 days; type: cell-based; settings: 72 h; summary of the method: as §3
[13] = test system: Vesicular stomatitis virus; assay: Antiviral activity against VSV in human HEL cells assessed as protection against virus-induced cytopathicity; type: functional, organism-based
[14] = test system: Human immunodeficiency virus 1; assay: Antiviral activity against HIV1 3B in human CEM cells assessed as protection against virus-induced cytopathicity after 4 days; type: functional, organism-based; settings: Human immunodeficiency virus 1, 3B, CCRF-CEM, 96 h
Summary of the method: (§4)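 CEM cells (~3 × 10⁵ cells/mL) infected with ~100 CCID₅₀ per mL of HIV-1 (IIIB) or HIV-2 (ROD), then seeded into wells containing compound dilutions. After 4 days at 37 °C, syncytium (giant cell) formation was examined microscopically. EC₅₀ = concentration protecting CEM cells from HIV cytopathicity by 50%.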

Human alphaherpesvirus 1 [15] = assay: Antiviral activity against HSV1 KOS in human HEL cells assessed as protection against virus-induced cytopathicity; type: functional, organism-based; settings: Human alphaherpesvirus 1, KOS
[16] = target: Human immunodeficiency virus type 1 reverse transcriptase (Human immunodeficiency virus 1, UniProt Q72547, K103N); assay: Inhibition of HIV1 reverse transcriptase p66/p51 K103N mutant; settings: read-out: IC50; summary of the method: as §1
[17] = test system: Vesicular stomatitis virus; assay: Antiviral activity against VSV in human HeLa cells assessed as protection against virus-induced cytopathicity; type: functional, organism-based
L1210 = assay: Antiproliferative activity against mouse L1210 cells after 2 days; type: cell-based; settings: L1210, 48 h; summary of the method: as §3
Influenza B virus [18] = assay: Antiviral activity against influenza B virus in MDCK cells assessed as reduction of virus-induced cytopathicity by visual cytopathic effect scoring method; type: functional, organism-based
Coxsackievirus B4 [19] = assay: Antiviral activity against Coxsackievirus B4 in african green monkey Vero cells assessed as protection against virus-induced cytopathicity; type: functional, organism-based; settings: Enterovirus B; summary of the method: as §2
[20] = Cytotoxicity against human HeLa cells assessed as drug level causing microscopically detectable alteration of normal cell morphology after 3 days; type: cell-based
Summary of the method: (§5)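 Serial compound dilutions added to confluent HeLa or Vero monolayers. MCC = minimum concentration causing microscopically detectable alteration of cell morphology after 3 days of incubation.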

Feline coronavirus = assay: Antiviral activity against Feline coronavirus in feline […] cells assessed as inhibition of virus-induced cytopathicity; type: functional, organism-based; settings: Alphacoronavirus 1
[21] = Cytotoxicity against feline CRFK cells by MTS assay; type: cell-based, Felis catus; settings: cat
[22] = Cytotoxicity against MDCK cells by MTS assay; type: cell-based, Canis lupus familiaris; settings: dog
[23] = test system: Human immunodeficiency virus 2; assay: Antiviral activity against HIV2 ROD in human CEM cells assessed as protection against virus-induced cytopathicity after 4 days; type: functional, organism-based; settings: Human immunodeficiency virus 2, ROD, CCRF-CEM, 96 h; summary of the method: as §4
Influenza A virus H3N2 [24] = assay: Antiviral activity against influenza H3N2 virus in MDCK cells assessed as reduction of virus-induced cytopathicity by MTS method; type: functional, organism-based
Human respirovirus 3 = assay: Antiviral activity against Parainfluenza virus type 3 in african green monkey Vero cells assessed as protection against virus-induced cytopathicity; type: functional, organism-based; settings: Human respirovirus 3, Vero; summary of the method: as §2
[25] = Cytotoxicity against MDCK cells assessed as drug level causing microscopically detectable alteration of normal cell morphology; type: cell-based, Canis lupus familiaris; settings: dog
Felid alphaherpesvirus 1 = assay: Antiviral activity against Feline herpesvirus in feline […] cells assessed as inhibition of virus-induced cytopathicity; type: functional, organism-based
[26] = Cytotoxicity against african green monkey Vero cells assessed as drug level causing microscopically detectable alteration of normal cell morphology after 3 days; type: cell-based; settings: chlorocebus sabaeus; summary of the method: as §5
[27] = target: Human immunodeficiency virus type 1 reverse transcriptase (Human immunodeficiency virus 1, UniProt Q72547); assay: Inhibition of HIV1 reverse transcriptase p66/p51; settings: read-out: IC50
Sindbis virus = assay: Antiviral activity against Sindbis virus in african green monkey Vero cells assessed as protection against virus-induced cytopathicity; type: functional, organism-based; summary of the method: as §2

Compound	MCC at 72 h [1] [µM]	IC50 [2] [µM]	IC50 [3] [µM]	EC50 (Human alphaherpesvirus 1 [4]) [µM]	EC50 (Punta Toro virus) [µM]	EC50 (Vaccinia virus) [µM]	EC50 (Influenza A virus [5]) [µM]	EC50 [6] [µM]	EC50 (Human alphaherpesvirus 2) [µM]	EC50 (Influenza B virus [7]) [µM]	EC50 (Influenza A virus H3N2 [8]) [µM]	EC50 (Coxsackievirus B4 [9]) [µM]	IC50 [10] [µM]	EC50 [11] [µM]	EC50 (Influenza A virus [12]) [µM]	IC50 (CCRF-CEM) [µM]	EC50 [13] [µM]	EC50 [14] [µM]	EC50 (Human alphaherpesvirus 1 [15]) [µM]	IC50 [16] [µM]	also measured
Cc1cc(C)cc(S(=O)(=O)c2c(C(=O)NC(C)C(N)=O)[nH]c3ccc(Cl)c(F)c23)c1 (stereo not drawn)	100	6.28	0.27	> 20	> 20	> 20	> 4	> 20	> 20	> 4	> 4	> 4	22	> 4	> 4	21	> 20	0.0037	> 20	1.52	EC50 [17]: > 4 µM; IC50 (L1210): 30 µM; EC50 (Influenza B virus [18]): > 4 µM; EC50 (Coxsackievirus B4 [19]): 20 µM; MCC at 72 h [20]: 20 µM; EC50 (Feline coronavirus): > 20 µM; CC50 [21]: 51.4 µM; CC50 [22]: 6.5 µM; EC50 [23]: > 10 µM; EC50 (Influenza A virus H3N2 [24]): > 4 µM; EC50 (Human respirovirus 3): > 20 µM; MCC [25]: 20 µM; EC50 (Felid alphaherpesvirus 1): > 20 µM; MCC at 72 h [26]: 100 µM; IC50 [27]: 0.062 µM; EC50 (Sindbis virus): > 20 µM
Cc1cc(C)cc(S(=O)(=O)c2c(C(=O)NC(C)CC(N)=O)[nH]c3ccc(Cl)c(F)c23)c1 (stereo not drawn)	100	> 40	0.39	> 20	> 20	> 20	> 4	> 20	> 20	> 4	> 4	9	25	20	> 4	27	> 20	0.0046	> 20	3.39	EC50 [17]: > 20 µM; IC50 (L1210): 42 µM; EC50 (Influenza B virus [18]): > 4 µM; EC50 (Coxsackievirus B4 [19]): > 20 µM; MCC at 72 h [20]: 100 µM; EC50 (Feline coronavirus): > 20 µM; CC50 [21]: 42.6 µM; CC50 [22]: 6.2 µM; EC50 [23]: > 10 µM; EC50 (Influenza A virus H3N2 [24]): > 4 µM; EC50 (Human respirovirus 3): > 20 µM; MCC [25]: 20 µM; EC50 (Felid alphaherpesvirus 1): > 20 µM; MCC at 72 h [26]: 100 µM; IC50 [27]: 0.359 µM; EC50 (Sindbis virus): > 20 µM
Cc1cc(C)cc(S(=O)(=O)c2c(C(=O)NC(C)CS(N)(=O)=O)[nH]c3ccc(Br)cc23)c1 (stereo not drawn)	20	8.55	0.125	> 4	> 20	> 4	> 800	> 20	> 4	> 800	> 800	3	9.3	≥ 4	> 800	12	> 4	0.0023	> 4	1.33	EC50 [17]: > 4 µM; IC50 (L1210): 11 µM; EC50 (Influenza B virus [18]): > 800 µM; EC50 (Coxsackievirus B4 [19]): 16 µM; MCC at 72 h [20]: 20 µM; EC50 (Feline coronavirus): > 20 µM; CC50 [21]: 53 µM; CC50 [22]: 1.9 µM; EC50 [23]: > 10 µM; EC50 (Influenza A virus H3N2 [24]): > 800 µM; EC50 (Human respirovirus 3): > 20 µM; MCC [25]: 4 µM; EC50 (Felid alphaherpesvirus 1): > 20 µM; MCC at 72 h [26]: ≥ 20 µM; IC50 [27]: 0.003 µM; EC50 (Sindbis virus): > 20 µM
